What was measured:
Rattus norvegicus = assay: Antiresorptive activity in thyroidparathyroidectomized sc dosed rat assessed as inhibition of 1,25-dihydroxyvitamin D3-induced hypercalcemia; format: functional
Method in brief: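 In vivo bone resorption was driven by 1,25-dihydroxyvitamin D3, which induced hypercalcemia in thyroparathyroidectomized (TPTX) rats. ED50 values for inhibition of resorption were determined following an earlier published method.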

Mus musculus [1] = assay: Antiinflammatory activity in delayed type hypersensitivity mouse model assessed as inhibition of granuloma wet weight at 100 mg/kg, sc
Mus musculus [2] = assay: Antiinflammatory activity in delayed type hypersensitivity mouse model assessed as inhibition of granuloma dry weight at 100 mg/kg, sc

SMILES	ED50 (Rattus norvegicus)	inhibition in vivo at 100 mg/kg (Mus musculus [1])	inhibition in vivo at 100 mg/kg (Mus musculus [2])
O=C1NC(=S)SC1C(c1ccccc1Cl)C(P(=O)(O)O)P(=O)(O)O (stereo not drawn)	0.08 mg/kg	38%	44%
O=[N+]([O-])c1ccc(/C=C(\c2nc3ccccc3s2)C(P(=O)(O)O)P(=O)(O)O)cc1	0.115 mg/kg	8%	10%
O=P(O)(O)C(/C(=C/c1ccc(Cl)cc1)c1nc2ccccc2s1)P(=O)(O)O	0.118 mg/kg		
Cc1ccc(C(C(C#N)c2nc3ccccc3s2)C(P(=O)(O)O)P(=O)(O)O)cc1 (stereo not drawn)	0.11 mg/kg	36%	38%
N#CC(c1nc2ccccc2s1)C(c1ccccc1[N+](=O)[O-])C(P(=O)(O)O)P(=O)(O)O (stereo not drawn)	0.105 mg/kg	48%	51%
O=C1NC(=S)SC1C(c1ccccc1[N+](=O)[O-])C(P(=O)(O)O)P(=O)(O)O (stereo not drawn)	0.088 mg/kg	42%	46%
CN(C)c1ccc(/C=C(\c2nc3ccccc3s2)C(P(=O)(O)O)P(=O)(O)O)cc1	0.11 mg/kg	14%	19%
O=[N+]([O-])c1ccccc1/C=C(\c1nc2ccccc2s1)C(P(=O)(O)O)P(=O)(O)O	0.135 mg/kg	8%	11%
N#CC(c1nc2ccccc2s1)C(c1ccccc1Cl)C(P(=O)(O)O)P(=O)(O)O (stereo not drawn)	0.09 mg/kg	50%	41%
O=C1NC(=S)SC1C(c1ccccc1)C(P(=O)(O)O)P(=O)(O)O (stereo not drawn)	0.077 mg/kg	46%	39%
CN(C)c1ccc(C(C2SC(=S)NC2=O)C(P(=O)(O)O)P(=O)(O)O)cc1 (stereo not drawn)	0.07 mg/kg	52%	55%
N#CC(c1nc2ccccc2s1)C(c1ccc(Cl)cc1)C(P(=O)(O)O)P(=O)(O)O (stereo not drawn)	0.09 mg/kg	52%	53%
O=C1NC(=S)SC1C(c1ccc([N+](=O)[O-])cc1)C(P(=O)(O)O)P(=O)(O)O (stereo not drawn)	0.085 mg/kg	43%	46%
CN(C)c1ccc(C(C(C#N)c2nc3ccccc3s2)C(P(=O)(O)O)P(=O)(O)O)cc1 (stereo not drawn)	0.08 mg/kg	53%	58%
N#CC(c1nc2ccccc2s1)C(c1ccc([N+](=O)[O-])cc1)C(P(=O)(O)O)P(=O)(O)O (stereo not drawn)	0.095 mg/kg	50%	38%
O=P(O)(O)C(/C(=C/c1ccccc1Cl)c1nc2ccccc2s1)P(=O)(O)O	0.105 mg/kg		
O=C1NC(=S)SC1C(c1ccccc1O)C(P(=O)(O)O)P(=O)(O)O (stereo not drawn)	0.078 mg/kg	54%	51%
Cc1ccc(/C=C(\c2nc3ccccc3s2)C(P(=O)(O)O)P(=O)(O)O)cc1	0.125 mg/kg	6%	13%
NCCC(O)(P(=O)(O)O)P(=O)(O)O [PAMIDRONIC ACID]	0.085 mg/kg		
O=P(O)(O)C(O)(Cc1cccnc1)P(=O)(O)O [RISEDRONIC ACID]		48%	44%

— ChEMBL document CHEMBL1141659, “Synthesis, properties, and perspectives of gem-diphosphono substituted-thiazoles” (2008)
